In ChEMBL document CHEMBL4043244, “Diverse amide analogs of sulindac for cancer treatment and prevention” (Bioorg Med Chem Lett, 2017):

What was measured:
HT-29 = assay: Growth inhibition of human HT-29 cells after 72 hrs by CellTiter-Glo reagent based assay; assay type: functional; conditions: HT-29, 72 h
Method in brief: (§1)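 Cancer cell lines (PC3 prostate, HT29 colorectal carcinoma, MDA-MB-231 breast) were screened by quantitative high-throughput screening in whole cells, and CC50 values were derived.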

PC-3 = assay: Growth inhibition of human PC3 cells after 72 hrs by CellTiter-Glo reagent based assay; assay type: functional; conditions: PC-3, 72 h; method in brief: as §1
MDA-MB-231 = assay: Growth inhibition of human MDA-MB-231 cells after 72 hrs by CellTiter-Glo reagent based assay; assay type: functional; conditions: MDA-MB-231, 72 h; method in brief: as §1
[1] = Growth inhibition of mouse CPC300 cells after 72 hrs by CellTiter-Glo reagent based assay; assay type: functional, cell-based
[2] = Growth inhibition of human NALM16 cells after 72 hrs by CellTiter-Glo reagent based assay; assay type: functional, cell-based
Raji = assay: Growth inhibition of human Raji cells after 72 hrs by CellTiter-Glo reagent based assay; assay type: functional, cell-based
Jurkat E6.1 = assay: Growth inhibition of human Jurkat E6-1 cells after 72 hrs by CellTiter-Glo reagent based assay; assay type: functional, cell-based
REH = assay: Growth inhibition of human REH cells after 72 hrs by CellTiter-Glo reagent based assay; assay type: functional, cell-based
697 = assay: Growth inhibition of human 697 cells after 72 hrs by CellTiter-Glo reagent based assay; assay type: functional, cell-based
BJ = assay: Growth inhibition of human BJ cells after 72 hrs by CellTiter-Glo reagent based assay; assay type: cell-based
Method in brief: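 Normal human foreskin fibroblast (BJ) counter-screen for cytotoxicity, with drug tested at 10 μM.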

[3] = Homo sapiens, NALM16, 72 h, read-out: EC50
[4] = Mus musculus, CPC300, 72 h, read-out: EC50
[5] = Homo sapiens, Raji, 72 h, read-out: EC50
[6] = Homo sapiens, REH, 72 h, read-out: EC50
[7] = Homo sapiens, 697, 72 h, read-out: EC50

Compound	CC50 (HT-29)	CC50 (PC-3)	CC50 (MDA-MB-231)	EC50 (BJ)	further results
COc1cc(/C=C2/C(C)=C(CC(=O)NCCN(C)C)c3cc(F)ccc32)cc(OC)c1OC	6.22 µM	18.3 µM	15.1 µM		
CC1=C(CC(=O)NCCCN(C)C)c2cc(F)ccc2/C1=C\c1ccc([S+](C)[O-])cc1 (centres undefined)	33.3 µM	> 50 µM	> 50 µM		
CC1=C(CC(=O)N(C)CCN(C)C)c2cc(F)ccc2/C1=C\c1nc2ccccc2s1	2.02 µM	5.88 µM	3.8 µM	> 7.57 µM	EC50 ([1]; cpc300): Not Active; EC50 [2, 3]: 0.3 µM; EC50 (Raji; raji): Not Active; EC50 (Jurkat E6.1; jurkat e6.1): Not Active; EC50 (REH; reh): Not Active; EC50 697; 697: Not Active
CCN(CC)CCNC(=O)CC1=C(C)/C(=C/c2ccc([S+](C)[O-])cc2)c2ccc(F)cc21 (centres undefined)	19.8 µM	> 50 µM	> 50 µM		
CCNCCN(CC)C(=O)CC1=C(C)/C(=C/c2ccc(SC)cc2)c2ccc(F)cc21	2.54 µM	6.56 µM	6.65 µM		
CC1=C(CC(=O)N(CCCNC(C)C)C(C)C)c2cc(F)ccc2/C1=C\c1ccc([S+](C)[O-])cc1 (centres undefined)	16.3 µM	48.3 µM	> 50 µM		
CCN(CC)CCNC(=O)CC1=C(C)/C(=C/c2cc(OC)c(OC)c(OC)c2)c2ccc(F)cc21	5.42 µM	13.9 µM	12.3 µM		
CSc1ccc(/C=C2/C(C)=C(CC(=O)N3CCN(CCN(C)C)CC3)c3cc(F)ccc32)cc1	2.17 µM	6.23 µM	4.05 µM	> 7.57 µM	EC50 [1, 4]: 27 µM; EC50 [2, 3]: 1.9 µM; EC50 (Raji; raji): Not Active; EC50 (Jurkat E6.1; jurkat e6.1): Not Active; EC50 (REH; reh): Not Active; EC50 697; 697: Not Active
CSc1ccc(/C=C2/C(C)=C(CC(=O)N3CCC[C@H]3CN3CCCC3)c3cc(F)ccc32)cc1	1.55 µM	5.1 µM	4.16 µM	> 7.57 µM	EC50 ([1]; cpc300): Not Active; EC50 (Raji; [5]): 76 µM; EC50 (Jurkat E6.1; jurkat e6.1): Not Active; EC50 (REH; reh): Not Active; EC50 697; 697: Not Active
CCN(CCN(C)C)C(=O)CC1=C(C)/C(=C/c2ccc([S+](C)[O-])cc2)c2ccc(F)cc21 (centres undefined)	18.2 µM	> 50 µM	> 50 µM		
CNCCN(C)C(=O)CC1=C(C)/C(=C/c2ccc([S+](C)[O-])cc2)c2ccc(F)cc21 (centres undefined)	34.5 µM	> 50 µM	> 50 µM		
CSc1ccc(/C=C2/C(C)=C(CC(=O)N(C)CCCN(C)C)c3cc(F)ccc32)cc1	2.18 µM	6.98 µM	5.41 µM		
COc1cc(/C=C2/C(C)=C(CC(=O)N(C)CCN(C)C)c3cc(F)ccc32)cc(OC)c1OC	4.68 µM	11.4 µM	10.8 µM		
CNCCCN(C)C(=O)CC1=C(C)/C(=C/c2ccc(SC)cc2)c2ccc(F)cc21	2.9 µM	7.65 µM	7.66 µM		
CCNCCN(CC)C(=O)CC1=C(C)/C(=C/c2ccc([S+](C)[O-])cc2)c2ccc(F)cc21 (centres undefined)	18.2 µM	> 50 µM	> 50 µM		
CC1=C(CC(=O)NCc2ccccc2)c2cc(F)ccc2/C1=C\c1ccc([S+](C)[O-])cc1 (centres undefined)	0.5 µM	2.64 µM	0.78 µM	> 7.57 µM	EC50 [1, 4]: 120 µM; EC50 [2, 3]: 1.3 µM; EC50 (Raji; [5]): 2.6 µM; EC50 (Jurkat E6.1; Homo sapiens, Jurkat E6.1, 72 h, read-out: EC50): 1.3 µM; EC50 (REH; [6]): 3.3 µM; EC50 697; [7]: 4.1 µM
CSc1ccc(/C=C2/C(C)=C(CC(=O)NCCCN(C)C)c3cc(F)ccc32)cc1	2.46 µM	6.99 µM	5.18 µM		
CC1=C(CC(=O)N2CCN(c3ccncc3)CC2)c2cc(F)ccc2/C1=C\c1nc2ccccc2s1	5.25 µM	12.3 µM	7.71 µM	> 7.57 µM	EC50 [1, 4]: 72 µM; EC50 ([2]; nalm16): Not Active; EC50 (Raji; raji): Not Active; EC50 (Jurkat E6.1; jurkat e6.1): Not Active; EC50 (REH; reh): Not Active; EC50 697; 697: Not Active
CSc1ccc(/C=C2/C(C)=C(CC(=O)N3CCN(c4ccncc4)CC3)c3cc(F)ccc32)cc1	1.13 µM	2.76 µM	3.08 µM	> 7.57 µM	EC50 [1, 4]: 50 µM; EC50 ([2]; nalm16): Not Active; EC50 (Raji; raji): Not Active; EC50 (Jurkat E6.1; jurkat e6.1): Not Active; EC50 (REH; reh): Not Active; EC50 697; 697: Not Active
CCN(CC)CCN(C)C(=O)CC1=C(C)/C(=C/c2ccc([S+](C)[O-])cc2)c2ccc(F)cc21 (centres undefined)	24 µM	> 50 µM	> 50 µM		

Compound	CC50 (HT-29)	CC50 (PC-3)	CC50 (MDA-MB-231)	EC50 (BJ)	further results
CCN(CC)CCN(C)C(=O)CC1=C(C)/C(=C/c2ccc(SC)cc2)c2ccc(F)cc21	1.49 µM	5.65 µM	3.77 µM		
CCN(CC)CCN(CC)C(=O)CC1=C(C)/C(=C/c2ccc([S+](C)[O-])cc2)c2ccc(F)cc21 (centres undefined)	18.4 µM	> 50 µM	> 50 µM		
CCNCCCN(CC)C(=O)CC1=C(C)/C(=C/c2ccc(SC)cc2)c2ccc(F)cc21	1.38 µM	3.92 µM	3.03 µM		
CSc1ccc(/C=C2/C(C)=C(CC(=O)N(CCCNC(C)C)C(C)C)c3cc(F)ccc32)cc1	2.3 µM	4.9 µM	3.92 µM		
CCNCCCN(CC)C(=O)CC1=C(C)/C(=C/c2ccc([S+](C)[O-])cc2)c2ccc(F)cc21 (centres undefined)	17.5 µM	> 50 µM	> 50 µM		
CC1=C(CC(=O)NCCN2CCCC2)c2cc(F)ccc2/C1=C\c1nc2ccccc2s1	1.21 µM	4.94 µM	3.56 µM	> 7.57 µM	EC50 ([1]; cpc300): Not Active; EC50 ([2]; nalm16): Not Active; EC50 (Raji; [5]): 47 µM; EC50 (Jurkat E6.1; jurkat e6.1): Not Active; EC50 (REH; [6]): 18 µM; EC50 697; 697: Not Active
CSc1ccc(/C=C2/C(C)=C(CC(=O)N3CCN(CCCN(C)C)CC3)c3cc(F)ccc32)cc1	1.69 µM	4.28 µM	3.77 µM	> 7.57 µM	EC50 ([1]; cpc300): Not Active; EC50 (Raji; [5]): 76 µM; EC50 (Jurkat E6.1; jurkat e6.1): Not Active; EC50 (REH; reh): Not Active; EC50 697; 697: Not Active
CCN(CC)CCCNC(=O)CC1=C(C)/C(=C/c2ccc([S+](C)[O-])cc2)c2ccc(F)cc21 (centres undefined)	27.1 µM	> 50 µM	> 50 µM		
CCN(CC)CCN(CC)C(=O)CC1=C(C)/C(=C/c2ccc(SC)cc2)c2ccc(F)cc21	1.83 µM	6.21 µM	5.22 µM		
COc1cc(/C=C2/C(C)=C(CC(=O)NCCCN(C)C)c3cc(F)ccc32)cc(OC)c1OC	6.08 µM	13 µM	10.8 µM		
CCN(CC)CCCNC(=O)CC1=C(C)/C(=C/c2ccc(SC)cc2)c2ccc(F)cc21	1.53 µM	4.33 µM	3.19 µM	> 7.57 µM	EC50 ([1]; cpc300): Not Active; EC50 (Raji; [5]): 21 µM; EC50 (Jurkat E6.1; jurkat e6.1): Not Active; EC50 (REH; reh): Not Active; EC50 697; 697: Not Active
CCN(CC)CCNC(=O)CC1=C(C)/C(=C/c2ccc(SC)cc2)c2ccc(F)cc21	1.54 µM	5.45 µM	4.2 µM		
CSc1ccc(/C=C2/C(C)=C(CC(=O)N3CCCN(C)CC3)c3cc(F)ccc32)cc1	2.94 µM	7.35 µM	7.21 µM	> 7.57 µM	EC50 ([1]; cpc300): Not Active; EC50 [2, 3]: 0.49 µM; EC50 (Jurkat E6.1; jurkat e6.1): Not Active; EC50 (REH; reh): Not Active; EC50 697; 697: Not Active
CC1=C(CC(=O)N2CCN(CCCN(C)C)CC2)c2cc(F)ccc2/C1=C\c1nc2ccccc2s1	1.62 µM	4.21 µM	2.9 µM	> 7.57 µM	EC50 ([1]; cpc300): Not Active; EC50 [2, 3]: 0.097 µM; EC50 (Raji; raji): Not Active; EC50 (Jurkat E6.1; jurkat e6.1): Not Active; EC50 (REH; reh): Not Active; EC50 697; 697: Not Active
CNCCCN(C)C(=O)CC1=C(C)/C(=C/c2ccc([S+](C)[O-])cc2)c2ccc(F)cc21 (centres undefined)	> 50 µM	> 50 µM	> 50 µM		
CCN(CCN(C)C)C(=O)CC1=C(C)/C(=C/c2ccc(SC)cc2)c2ccc(F)cc21	1.36 µM	5.07 µM	3.96 µM		
CC1=C(CC(=O)N(C)CCCN(C)C)c2cc(F)ccc2/C1=C\c1ccc([S+](C)[O-])cc1 (centres undefined)	38.9 µM	> 50 µM	> 50 µM		
COc1cc(/C=C2/C(C)=C(CC(=O)N(C)CCN(C)C(=O)[C@@H](N)C(C)C)c3cc(F)ccc32)cc(OC)c1OC	10.7 µM	17.7 µM	18.8 µM	> 7.57 µM	EC50 ([1]; cpc300): Not Active; EC50 ([2]; nalm16): Not Active; EC50 (Raji; raji): Not Active; EC50 (Jurkat E6.1; jurkat e6.1): Not Active; EC50 697; [7]: 0.96 µM
CNCCN(C)C(=O)CC1=C(C)/C(=C/c2ccc(SC)cc2)c2ccc(F)cc21	2.8 µM	6.75 µM	5.84 µM		
CC1=C(CC(=O)NCc2ccccc2)c2cc(F)ccc2/C1=C\c1ccncc1 [CP-461 FREE BASE]	2.14 µM	5.71 µM	3.68 µM		
